Screening results: PubChem BioAssay, Sanford-Burnham Center for Chemical Genomics
Hits are enriched below; roughly 1.7% of the tested compounds scored in any of these assays.
LMPTP inh: LMPTP phosphatase inhibitors, primary screen, biochemical, fluorescence intensity, uHTS. AID 651560, 2012. hit rate 0.22% among 360,000. inhibition, % at 20 µM. recombinant LMPTP-A, OMFP fluorogenic substrate;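 active = compounds that cut the enzyme signal by at least half of the control window in the single-dose screen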;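 also: plate controls were DMSO wells with enzyme plus substrate for no effect and substrate without enzyme for full effect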
Target sequence (P24666 whole entry, looked up): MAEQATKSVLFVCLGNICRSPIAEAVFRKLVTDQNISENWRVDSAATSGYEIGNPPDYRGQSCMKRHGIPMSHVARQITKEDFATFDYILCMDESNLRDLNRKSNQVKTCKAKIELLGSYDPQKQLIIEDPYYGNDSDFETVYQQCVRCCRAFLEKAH
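test system = LMPTP-A | amount = 0.625 nM LMPTP-A final | reagent = fluorogenic phosphatase substrate OMFP at 400 µM final | incubation = 50 min at room temperature | benchmarks = no-enzyme low control, uninhibited high control | medium = Bis-Tris pH 6.0, DTT, detergent | signal = fluorescence intensity of OMFP turnover product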
SUMO1-SIM PPI: modulators of SUMO1 protein-protein interactions, primary screen, biochemical, uHTS | Small ubiquitin-related modifier 1 (Homo sapiens), P63165 | SUMO1 binding to a labelled peptide, TR-FRET, 1 h | inhibition, % at 20 µM | hit rate 0.33% among 360,000; in the data active = inhibition above about 37%
Target sequence (P63165 whole entry, looked up): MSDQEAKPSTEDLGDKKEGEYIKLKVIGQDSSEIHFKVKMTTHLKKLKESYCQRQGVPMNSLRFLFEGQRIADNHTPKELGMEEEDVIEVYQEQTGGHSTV
Scp-1 inhibitor: Scp-1 phosphatase inhibitors, primary screen, biochemical, colorimetric, uHTS. Carboxy-terminal domain RNA polymerase II polypeptide A small phosphatase 1 (Homo …. Recombinant Scp1, phosphopeptide, malachite green phosphate absorbance. inhibition, % at 20 µM. hit rate 0.88% among 340,000;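 active = inhibition above about 50% at 20 µM, limit read from the data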;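 also: plate controls were DMSO wells with enzyme for no effect and wells lacking enzyme for full effect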
Target sequence (Q9GZU7 76-261 limits assumed): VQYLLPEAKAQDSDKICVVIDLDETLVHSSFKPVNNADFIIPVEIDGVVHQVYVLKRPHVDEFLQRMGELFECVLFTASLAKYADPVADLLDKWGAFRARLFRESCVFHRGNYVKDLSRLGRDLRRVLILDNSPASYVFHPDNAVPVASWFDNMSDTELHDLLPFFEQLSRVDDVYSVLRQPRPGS
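assay system = SCP-1 phosphatase catalytic domain, residues 76-261 | buffer or medium = 50 mM Tris acetate pH 5.5, 0.005% Tween-20, 10 mM MgCl2 | incubation = enzyme reaction 45 min at room temperature, colour 5 min, stabilisation 30 min | signal = Phosphate-binding colour reagent, absorbance read at 630 nm | measure = % inhibition at 20 µM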
STEP block: STEP phosphatase inhibitors, primary screen, biochemical, fluorescence intensity, uHTS | Tyrosine-protein phosphatase non-receptor type 5 (Homo sapiens), P54829 | recombinant STEP, OMFP fluorogenic substrate | inhibition, % at 20 µM | hit rate 0.25% among 360,000;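 active = inhibition at 20 µM, scaled per plate between control wells, above about 37%, limit read from the data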;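 also: 0% = DMSO with enzyme and substrate and 100% = substrate only without enzyme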
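System: STEP phosphatase, cell-free reaction; Buffer or medium: Bis-Tris pH 6.0 buffer with DTT, detergent; Incubation: 20 min at room temperature, dark; Measured by: fluorescence, 480/540 nm.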
DNMT1 block: human DNMT1 methyltransferase inhibitors, primary screen, biochemical, molecular beacon, fluorescence, HinP1I cleavage, uHTS; AID 588458, 2011; hit rate 0.83% among 360,000; inhibition (reported as % activation of signal), % at 10 µM; DNA (cytosine-5)-methyltransferase 1 (Homo sapiens), P26358; in the data active = inhibition above about 50%
DNMT1 interf DR: spectral interference with molecular beacon fluorescence, dose response, artefact control for DNMT1 inhibitor project, biochemical, fluorescent molecular beacon | shares compounds with DNMT1 block | spectral interference counter-screen | IC50, µM | 200 tested, under 10 active | AID 602382, 2012; call rule not given here
DNMT1 inh conf: DNMT1 methyltransferase inhibitor retest, confirmation, biochemical, molecular beacon, fluorescence, single concentration; hit rate 8% among 2,300; inhibition, % at 10 µM; shares compounds with DNMT1 block; DNMT1 molecular beacon HinP1I cleavage; AID 602385, 2012;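 active = average inhibition of at least 30% in the single-concentration confirmation test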
Beacon interf: beacon fluorescence artifact counter-screen; shares compounds with DNMT1 block; DNMT1 molecular beacon spectral interference counterscreen, fluorescence 485/520; activation (fluorescence interference), % at 10 µM; hit rate 1% among 2,300; AID 602387;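 active = activation of at least 30% at 10 µM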;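 also: DNMT1 catalytic domain with a HinP1I cleavage step and a FAM/dabcyl DNA beacon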
Active calls of the source: *; x = not tested or not shown; ! = not active in a repeat.

SMILES	LMPTP inh	SUMO1-SIM PPI	Scp-1 inhibitor	STEP block	DNMT1 block	DNMT1 inh conf	Beacon interf	others
O=C(Nc1ccc(-c2nc3ncccc3o2)cc1)c1ccc([N+](=O)[O-])o1	4.4	-17.1	-1.8	5.4	50.2*	-1.8	-1.1
Cc1cc2nc3c(=O)n(CCc4ccccc4)c(=O)[nH]c3nc2cc1N	-2.2	-35.7	8.2	-60.4	63.4*	65.5*	90.4*
COc1cc(C=NNc2ccccc2[N+](=O)[O-])cc(OC)c1OC	1.4	-14.9	x	2.1	53.4*	3.5	0.3
COc1ccccc1C1=CN(Cc2ccccc2)CCC1=O	-1.2	0.9	-5.8	-2.7	0.8	x	x
CN(C)c1ccc(-c2csc(C(O)(c3ccccc3)C(F)(F)F)n2)cc1 (stereo unspecified)	3.3	-2.9	x	-1.2	-34.5	x	x
COc1ccc([C@H]2CC(=O)C=C(c3ccc(CNC(=O)OC(C)(C)C)cc3)C2)cc1	3.0	-18.4	-7.1	4.8	-9.4	x	x
CCCCn1c(-c2ccc(Cl)c(Cl)c2)nc2cc3[nH]c(=O)c(C(C)C)nc3cc21	1.6	6.8	5.4	2.6	53.2*	-0.6	-2.8
Cc1ccc(-c2nnn(CC(=O)Nc3ccc4nn(-c5ccccc5)nc4c3)n2)o1	-0.5	9.8	-2.2	-4.6	50.1*	0.4	0.1
Cc1ccc(NC(=O)C2CCCN2S(=O)(=O)c2ccc3c(c2)n(C)c(=O)c(=O)n3C)cc1 (stereo unspecified)	-2.2	-5.0	7.3	-1.7	2.2	x	x
COc1ccc(C)cc1NC(=O)CN(Cc1nnc(-c2ccc(Cl)cc2)o1)C1CCCC1	9.0	-0.4	-2.2	7.3	59.3*	-0.2	-1.7
COc1ccc(C=C2C(=O)OC(C)(C)OC2=O)cc1OC	-1.9	-2.2	-4.5	0.5	0.1	x	x
CCOC(=O)c1c(C)[nH]c(C(=O)OCC(=O)Nc2cc(C)ccc2OC)c1C	-1.1	-2.5	-4.2	3.4	61.9*	2.0	1.0
COc1ccc(C(CC(=O)N2CCOCC2)c2c(OC)cc(OC)c3c(-c4ccccc4)cc(=O)oc23)cc1 (stereo unspecified)	5.4	-4.1	35.1	-0.5	74.4*	2.9	-1.8
CC(OC(=O)C1=COCCO1)C(=O)NC1(C#N)CCCCC1 (stereo unspecified)	-1.4	-1.1	-5.0	1.8	0.6	x	x
Cn1c(N)c(C(=O)COC(=O)CSc2ccc3ccccc3c2)c(=O)n(C)c1=O	0.4	-1.4	-8.7	1.4	0.0	x	x
CCCN(C(=O)CSCc1c(C)noc1C)c1c(N)n(Cc2ccccc2)c(=O)[nH]c1=O	-0.2	1.7	-1.1	0.2	-0.1	x	x
C[n+]1cccc2cccc([O-])c21	52.2*	39.6*	-13.6	7.1	77.6*	2.1	-3.2
N=C1C(c2nc(-c3ccc(Br)cc3)cs2)=C(O)CN1NC(=O)c1ccc([N+](=O)[O-])cc1	24.7	-4.2	-3.2	4.8	56.1*	3.8	-2.7
Cc1ccc(/C=N/Nc2ccnc3cc(Cl)ccc23)c(C)c1	3.3	3.5	3.8	15.2	61.8*	5.6	-1.0
COc1ccc(Br)cc1/C=N/n1nnnc1N	-0.8	-22.3	-6.5	0.6	53.2*	-0.1	19.6
CC(C)C(C(=O)O)N1C(=O)/C(=C/c2cccn2C)SC1=S (stereo unspecified)	5.1	-28.6	-10.5	0.6	9.8	x	x
Cc1nc2ccccc2c(=O)n1/N=C/c1ccccc1O	-1.5	5.4	-13.9	-3.1	-1.2	x	x
C=CCN(c1nc(C)cc(OC)n1)S(=O)(=O)c1ccc(C)cc1	1.2	1.5	-3.7	-0.6	96.7*	0.7	5.5
NC(Cc1ccc(C(F)(F)F)cc1)c1csc(Nc2nccc(C(F)(F)F)n2)n1 (stereo unspecified)	-15.6	-73.8	x	-2.5	1.0	x	x
CCn1c(C)cc(C=C2C(=O)c3ccccc3C2=O)c1C	4.2	-18.8	-6.5	0.0	-12.5	x	x
SMILES	LMPTP inh	SUMO1-SIM PPI	Scp-1 inhibitor	STEP block	DNMT1 block	DNMT1 inh conf	Beacon interf	others
CCN(CC)CCn1c2ccccc2c2cnc(N)c(C#N)c21	-1.4	1.0	0.0	-0.9	61.4*	37.9*	3.4	DNMT1 interf DR=>99
COc1ccc(/C=C2\C(=O)NC(=O)c3ccccc32)cc1OC	9.6	7.6	-0.3	7.4	74.2*	-1.7	1.1
Cc1ccc(C)c(Cn2ncc3ccccc32)c1	0.4	0.1	-1.8	-1.8	-1.1	x	x
CCOC(=O)c1c(C)[nH]c(C(=O)OCC(=O)Nc2ccc(OCC)cc2)c1C	0.0	-3.8	21.4	-2.6	69.0*	-0.8	-2.2
C=CCn1c(SCC(=O)NC2CCCC2)nc2ccccc21	2.0	3.3	x	-2.2	70.1*	2.6	3.2
CCOc1ccc(/C=c2\sc3nc(-c4ccco4)nn3c2=O)cc1OCC	0.5	12.1	42.1	0.9	64.7*	4.3	-0.7
Cc1cc(=O)oc2cc(NC(=O)c3cccc(Br)c3)ccc12	27.4	-4.7	49.2	26.3	51.3*	1.9	0.3
CCC1CCC(C(=O)NNC(=O)c2cc(-c3ccco3)[nH]n2)CC1 (stereo unspecified)	0.2	2.0	10.6	2.8	51.4*	1.6	5.7
CC(=O)c1ccc(OC2(C)CCN(Cc3cc4ccccc4[nH]3)C2)cc1 (stereo unspecified)	25.8	3.8	x	0.8	91.0*	2.2	4.5
Cc1cccc(C)c1NC(=O)c1csc([C@H]2C[C@H](O)[C@@H](CO)O2)n1	-0.8	-3.0	x	-0.1	3.7	x	x
O=[N+]([O-])c1cc(/C=N/n2c(-c3ccncc3)n[nH]c2=S)ccc1Cl	6.2	6.8	-8.0	-2.9	54.9*	2.1	4.3
O=C(COC(=O)c1ccccc1O)Nc1ncc(Cl)cc1Cl	0.6	23.7	25.4	0.4	64.0*	12.2	4.0
Cc1ccc(Cc2c(-c3cccc(Br)c3)nc3cc(C)c(Br)c(C)n23)cc1	2.1	2.3	x	0.0	21.7	x	x
COc1ccc(Cl)cc1NC(=O)c1cccc([N+](=O)[O-])c1O	-0.5	-8.2	-13.3	2.4	65.9*	1.3	-0.4
